We go through 8 compounds from ChEMBL document CHEMBL1144047, “Design and synthesis of diketopiperazine and acyclic analogs related to the caprazamycins and liposidomycins as potential antibacterial agents” (2008).

≈ marks a conversion by molar mass, not a printed value. A value given as a limit tells only on which side of the number the result lay.

For orientation: MIC means the least concentration at which growth counts as inhibited. A high value points to a need for much substance. Broadly, the inhibition is the share of the control response that was lost under treatment.

Common to all, as to assay type: functional
In assay [1] the test system is Bacillus subtilis. Description: Antibacterial activity against Bacillus subtilis NRRLB-558 after 18 hrs by serial agar dilution method. The method in brief: (§1)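 MIC determined by serial agar dilution on plain Mueller–Hinton agar; read after 18 h incubation at 37 °C.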
For assay [2], the system named is Enterococcus faecalis. Description: Antibacterial activity against Enterococcus faecalis NCTC-12201 after 18 hrs by serial agar dilution method. The method in brief: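 MIC by serial agar dilution on Mueller–Hinton agar supplemented with 5% sheep blood; plates incubated 18 hours at 37 °C under 5% CO₂ before reading.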
Background: In agar dilution the substance is mixed into plates at graded concentrations.

The subject of assay [3] is Micrococcus luteus. Description: Antibacterial activity against Micrococcus luteus PCI1001 after 18 hrs by serial agar dilution method. Conditions: PCI1001, 18 h. The method in brief: as §1
Assay [4] concerns Corynebacterium bovis. The experiment in a line: Antibacterial activity against Corynebacterium bovis 1810 after 18 hrs by serial agar dilution method. A digest of the protocol:
as §1

The subject of assay [5] is Mycolicibacterium smegmatis. Description: Antibacterial activity against Mycobacterium smegmatis ATCC607 after 42 hrs by serial agar dilution method. The method in brief: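 Serial agar dilution MIC using Mueller–Hinton agar containing 5% glycerol; growth read after 42 h at 37 °C.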
Assay [6] has as its system Staphylococcus aureus. Description: Antibacterial activity against Staphylococcus aureus Smith after 18 hrs by serial agar dilution method. The method in brief:
as §1

Assay [7] has as its system Staphylococcus aureus. The experiment in a line: Antibacterial activity against methicillin-resistant Staphylococcus aureus 5 after 18 hrs by serial agar dilution method. A digest of the protocol: (§2)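 MIC by serial agar dilution on Mueller–Hinton agar (no supplement for staphylococci); plates read after 18 h incubation at 37 °C.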
Assay [8] has as its system Micrococcus luteus. Description: Antibacterial activity against Micrococcus luteus FDA16 after 18 hrs by serial agar dilution method. The method in brief: as §1
For assay [9], the system named is Staphylococcus aureus. Description: Antibacterial activity against MDR-Staphylococcus aureus MS9610 after 18 hrs by serial agar dilution method. The method in brief:
as §2

Assay [10] has as its system Mycobacterium tuberculosis. The experiment in a line: Antibacterial activity against Mycobacterium tuberculosis H37Rv at 6.25 ug/ml by microplate Alamar blue assay. A digest of the protocol: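 M. tuberculosis H37Rv (ATCC 27294) grown in BACTEC 12B medium; microplate Alamar blue assay; growth inhibition rate recorded at 6.25 µg/mL.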

For `CCCCCCCCCCCCCCCC(=O)OC[C@H](NC(=O)[C@@H](N)[C@H](O[C@@H]1O[C@H](CN)[C@@H](O)[C@H]1O)[C@H]1O[C@@H](n2ccc(=O)[nH]c2=O)[C@H](O)[C@@H]1O)C(=O)O`, the MIC worked out at 25 µg/mL (≈ 32.3 µM) in [1]; 50 µg/mL (≈ 64.6 µM) in [2]; 25 µg/mL (≈ 32.3 µM) in [3]; 12.5 µg/mL (≈ 16.2 µM) in assay [4]; 100 µg/mL (≈ 129 µM) in assay [5]; 25 µg/mL (≈ 32.3 µM) in assay [6]. Besides, the MIC in assay [7], in assay [8] and in assay [9] was 50 µg/mL (≈ 64.6 µM) throughout. This compound registered an inhibition at 6.25 µg/mL in [10] of 51%.

For the compound `NC[C@H]1O[C@@H](O[C@H]([C@H]2O[C@@H](n3ccc(=O)[nH]c3=O)[C@H](O)[C@@H]2O)[C@H](N)C(=O)N[C@H](COC(=O)c2ccc(-c3ccccc3)cc2)C(=O)O)[C@H](O)[C@@H]1O`, the MIC was above 100 µg/mL in assay [1]; above 100 µg/mL in [2]; above 100 µg/mL in [3]; above 100 µg/mL in [4]; 100 µg/mL (≈ 140 µM) in assay [5]; above 100 µg/mL in assay [6]. In addition, the MIC in assay [8] and in assay [9] was above 100 µg/mL each time. The inhibition at 6.25 µg/mL in [10] amounted to 27%.

On to `NC[C@H]1O[C@@H](O[C@H]([C@H]2O[C@@H](n3ccc(=O)[nH]c3=O)[C@H](O)[C@@H]2O)[C@@H]2NC(=O)[C@H](COC(=O)c3ccc(-c4ccccc4)cc3)NC2=O)[C@H](O)[C@@H]1O`, for which the MIC was above 100 µg/mL in assay [1]; above 100 µg/mL in assay [2]; 100 µg/mL (≈ 143 µM) in assay [3]; above 100 µg/mL in assay [4]; 100 µg/mL (≈ 143 µM) in [5]; above 100 µg/mL in [6]. Besides, the MIC in assay [8] and in [9] was above 100 µg/mL in each case. Besides, the inhibition at 6.25 µg/mL in assay [10] worked out at 48%.

For the compound `NC[C@H]1O[C@@H](O[C@H]([C@H]2O[C@@H](n3ccc(=O)[nH]c3=O)[C@H](O)[C@@H]2O)[C@H](N)C(=O)N[C@@H](CO)C(=O)O)[C@H](O)[C@@H]1O`, the MIC in [1] is above 100 µg/mL; in assay [2] it was above 100 µg/mL; in assay [3] it was above 100 µg/mL; in assay [4], above 100 µg/mL; in [5], 100 µg/mL (≈ 187 µM); in assay [6], above 100 µg/mL. Also, the MIC in assay [8] and in [9] was above 100 µg/mL each time.

As to `CCCCCCCCCCCCCCCC(=O)OC[C@@H](NC(=O)[C@@H](N)[C@H](O[C@@H]1O[C@H](CN)[C@@H](O)[C@H]1O)[C@H]1O[C@@H](n2ccc(=O)[nH]c2=O)[C@H](O)[C@@H]1O)C(=O)O`, the MIC was found to be 25 µg/mL (≈ 32.3 µM) in assay [1]; 50 µg/mL (≈ 64.6 µM) in assay [2]; 12.5 µg/mL (≈ 16.2 µM) in assay [3]; 12.5 µg/mL (≈ 16.2 µM) in assay [4]; 50 µg/mL (≈ 64.6 µM) in assay [5]; 25 µg/mL (≈ 32.3 µM) in [6]. Besides, the MIC in [7], in [8] and in [9] was 50 µg/mL (≈ 64.6 µM) each time. In [10], this compound registered an inhibition at 6.25 µg/mL of 59%.

As for `NC[C@H]1O[C@@H](O[C@H]([C@H]2O[C@@H](n3ccc(=O)[nH]c3=O)[C@H](O)[C@@H]2O)[C@H](N)C(=O)N[C@@H](COC(=O)c2ccc(-c3ccccc3)cc2)C(=O)O)[C@H](O)[C@@H]1O`, the MIC in [1] was above 100 µg/mL; in [2], above 100 µg/mL; in assay [3], 50 µg/mL (≈ 69.9 µM); in [4], 100 µg/mL (≈ 140 µM); in assay [5], 100 µg/mL (≈ 140 µM); in assay [6] it was above 100 µg/mL. For the same compound, the MIC in assay [8] and in assay [9] was above 100 µg/mL in each case. This compound also had an inhibition at 6.25 µg/mL in [10] of 52%.

Turning to `CCCCCCCCCCCCCCCC(=O)OC[C@@H]1NC(=O)[C@H]([C@H](O[C@@H]2O[C@H](CN)[C@@H](O)[C@H]2O)[C@H]2O[C@@H](n3ccc(=O)[nH]c3=O)[C@H](O)[C@@H]2O)NC1=O`, the MIC is 25 µg/mL (≈ 33.1 µM) in assay [1]; 100 µg/mL (≈ 132 µM) in [2]; 50 µg/mL (≈ 66.1 µM) in [3]; 50 µg/mL (≈ 66.1 µM) in assay [4]; 100 µg/mL (≈ 132 µM) in assay [5]; 25 µg/mL (≈ 33.1 µM) in assay [6]. Also, the MIC was 100 µg/mL (≈ 132 µM) in assay [7], 25 µg/mL (≈ 33.1 µM) in [8] and 100 µg/mL (≈ 132 µM) in [9]. Also, in assay [10], testing at 6.25 µg/mL gave an inhibition of 35%.

For `NC[C@H]1O[C@@H](O[C@H]([C@H]2O[C@@H](n3ccc(=O)[nH]c3=O)[C@H](O)[C@@H]2O)[C@@H]2NC(=O)[C@@H](COC(=O)c3ccc(-c4ccccc4)cc3)NC2=O)[C@H](O)[C@@H]1O`, the MIC in assay [1], in [2], in assay [3], in [4], in assay [5] and in [6] was above 100 µg/mL throughout. The MIC in assay [8] and in assay [9] was above 100 µg/mL in each case. This compound also registered an inhibition at 6.25 µg/mL in assay [10] of 29%.
